Test results taken from ChEMBL document CHEMBL1142371, “Synthesis and biological evaluation of imidazol-2-one derivatives as potential antitumor agents” (Bioorg Med Chem, 2008).
pIC50: −log10 of the molar value.

Experiments:
A549 = assay: Cytotoxicity against human A549 cells after 48 hrs by MTT assay; assay type: functional, cell-based; settings: A549, 48 h
In short: (§1)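 MTT read-out after 48 h drug exposure; MTT then added for a further 4 h at 37 °C, formazan dissolved in DMSO, absorbance at 570 nm. Triplicate wells in three independent experiments; IC50 = concentration giving 50% inhibition of cell viability, values are means of three experiments.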

HL-60 = assay: Cytotoxicity against human HL60 cells after 48 hrs by MTT assay; assay type: functional, cell-based; settings: HL-60, 48 h; in short: as §1
[1] = Cytotoxicity against human ECA109 cells after 48 hrs by MTT assay; assay type: functional, cell-based; settings: ECa-109, 48 h; in short: as §1
PC-3 = assay: Cytotoxicity against human PC3 cells after 48 hrs by MTT assay; assay type: functional, cell-based; settings: PC-3, 48 h; in short: as §1
[2] = Cytotoxicity against multidrug-resistant human K562R cells after 48 hrs by MTT assay; assay type: functional, cell-based; settings: K-562R; in short: as §1
Bel-7402 = assay: Cytotoxicity against human BEL-7402 cells after 48 hrs by MTT assay; assay type: functional, cell-based; settings: Bel-7402, 48 h; in short: as §1
MCF7 = assay: Cytotoxicity against human MCF7 cells after 48 hrs by MTT assay; assay type: functional, cell-based; settings: MCF7, 48 h; in short: as §1
K562 [3] = assay: Cytotoxicity against human K562 cells after 48 hrs by MTT assay; assay type: functional, cell-based; settings: K562, 48 h; in short: as §1
Mus musculus [4] = assay: Antitumor activity in mouse xenografted with H22 cells assessed as inhibition of tumor growth at 5 mg/kg/day, im after 10 days; assay type: functional; settings: 240 h, route intramuscular
In short: (§2)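 S-180 or H-22 cells expanded in mice for 10 days, then 2.5 × 10⁶ viable tumor cells per mouse injected subcutaneously into the armpit of female mice (9 per treated group, 18 negative controls). Compound given im once daily for 10 consecutive days; saline negative control, cyclophosphamide 30.0 mg/kg ip positive control. Tumors excised and weighed on day 10; inhibition rate = (C − T)/C × 100 from mean tumor weights.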

K562 [5] = assay: Cell cycle arrest in human K562 cells assessed as accumulation at G2/M phase at 0.01 uM after 48 hrs by flow cytometry; assay type: functional
In short: (§3)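 K562 cells in exponential growth exposed 48 h to 0–1 µM compound. Cells washed twice in PBS, fixed in 70% ethanol at −20 °C, RNase-treated 1 h at 37 °C, stained with propidium iodide 30 min at 4 °C. DNA content by flow cytometry gives cell-cycle phase distribution and apoptotic fraction.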

Mus musculus [6] = assay: Effect on body weight in mouse bearing S180 cells at 15 mg/kg/day, im after 10 days; assay type: functional, CCRF S-180; settings: route intramuscular
In short: (§4)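 Female tumor-bearing mice (S-180 or H-22, 2.5 × 10⁶ cells subcutaneously in armpit) dosed im once daily for 10 consecutive days; saline negative control. Initial and end body weights recorded per group.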

Mus musculus [7] = assay: Effect on body weight in mouse bearing H22 cells at 5 mg/kg/day, im after 10 days; assay type: functional; settings: route intramuscular; in short: as §4
Mus musculus [8] = assay: Antitumor activity in mouse xenografted with H22 cells assessed as inhibition of tumor growth at 20 mg/kg/day, im after 10 days; assay type: functional; settings: 240 h, route intramuscular; in short: as §2
Mus musculus [9] = assay: Effect on body weight in mouse bearing H22 cells at 20 mg/kg/day, im after 10 days; assay type: functional; settings: route intramuscular; in short: as §4
K562 [10] = assay: Cell cycle arrest in human K562 cells assessed as accumulation at S phase at 0.01 uM after 48 hrs by flow cytometry; assay type: functional; in short: as §3
K562 [11] = assay: Induction of apoptosis in human K562 cells at 1 uM after 48 hrs by flow cytometry; assay type: functional; in short: as §3
CCRF S-180 [12] = assay: Antitumor activity in mouse xenografted with S180 cells assessed as inhibition of tumor growth at 15 mg/kg/day, im after 10 days; assay type: functional; settings: CCRF S-180, im, 240 h, route intramuscular; in short: as §2
K562 [13] = assay: Induction of apoptosis in human K562 cells at 0.1 uM after 48 hrs by flow cytometry; assay type: functional; in short: as §3
CCRF S-180 [14] = assay: animal or person; settings: Mus musculus, CCRF S-180, ip, 240 h, read-out: Inhibition
H22 = assay: animal or person; settings: Mus musculus, H22, ip, 240 h, read-out: Inhibition

Compound	pIC50 (A549)	pIC50 (HL-60)	pIC50 [1]	pIC50 (PC-3)	pIC50 [2]	pIC50 (Bel-7402)	pIC50 (MCF7)	pIC50 (K562 [3])	inhibition in vivo at 5 mg/kg/day (Mus musculus [4])	Activity (K562 [5])	Activity (Mus musculus [6])	Activity (Mus musculus [7])	inhibition in vivo at 20 mg/kg/day (Mus musculus [8])	Activity (Mus musculus [9])	Activity (K562 [10])	Activity (K562 [11])	inhibition in vivo at 15 mg/kg/day (CCRF S-180 [12])	Activity (K562 [13])	inhibition in vivo at 30 mg/kg/day (CCRF S-180 [14])	inhibition in vivo at 30 mg/kg/day (H22)
COc1ccc(-c2c[nH]c(=O)n2-c2cc(OC)c(OC)c(OC)c2)cc1	< 4.30	4.70	< 4.30	< 4.30	< 4.30	–	–	–	–	–	–	–	–	–	–	–	–	–	–	–
COc1ccc(-c2cn(C(C)=O)c(=O)n2-c2cc(OC)c(OC)c(OC)c2)cc1OC	< 4.30	4.91	< 4.30	< 4.30	< 4.30	< 4.30	< 4.30	4.36	–	–	–	–	–	–	–	–	–	–	–	–
COc1ccc(-c2cn(C(=O)Nc3cc(OC)c(OC)c(OC)c3)c(=O)n2-c2cc(OC)c(OC)c(OC)c2)cc1OC	< 4.30	5.19	< 4.30	< 4.30	< 4.30	< 4.30	< 4.30	< 4.30	–	–	–	–	–	–	–	–	–	–	–	–
COc1ccc(-c2cn(C(=O)Nc3cc(OC)c(OC)c(OC)c3)c(=O)n2-c2cc(OC)c(OC)c(OC)c2)cc1[N+](=O)[O-]	< 4.30	4.71	< 4.30	< 4.30	< 4.30	–	–	5.14	–	–	–	–	–	–	–	–	–	–	–	–
COc1ccc(-c2cn(C(C)=O)c(=O)n2-c2cc(OC)c(OC)c(OC)c2)cc1[N+](=O)[O-]	4.39	5.25	4.51	4.52	< 4.30	4.45	< 4.30	< 4.30	–	–	–	–	–	–	–	–	–	–	–	–
COc1ccc(-c2cn(C(=O)Nc3cc(OC)c(OC)c(OC)c3)c(=O)n2-c2cc(OC)c(OC)c(OC)c2)cc1O	< 4.30	4.81	< 4.30	< 4.30	< 4.30	–	–	< 4.30	–	–	–	–	–	–	–	–	–	–	–	–
COc1cc(-n2c(-c3ccccc3)cn(C(C)=O)c2=O)cc(OC)c1OC	< 4.30	5.25	< 4.30	< 4.30	5.02	< 4.30	< 4.30	< 4.30	–	–	–	–	–	–	–	–	–	–	–	–
COc1ccc(-c2cn(C(=O)Nc3cc(OC)c(OC)c(OC)c3)c(=O)n2-c2cc(OC)c(OC)c(OC)c2)cc1	< 4.30	5.27	< 4.30	4.30	5.46	< 4.30	< 4.30	5.42	–	–	–	–	–	–	–	–	–	–	–	–
COc1ccc(-c2c[nH]c(=O)n2-c2cc(OC)c(OC)c(OC)c2)cc1N	< 4.30	4.99	< 4.30	4.30	< 4.30	< 4.30	< 4.30	4.31	–	–	–	–	–	–	–	–	–	–	–	–
COc1cc(-n2c(-c3ccc([N+](=O)[O-])cc3)cn(C(C)=O)c2=O)cc(OC)c1OC	4.30	5.14	< 4.30	4.48	4.30	< 4.30	< 4.30	4.58	–	–	–	–	–	–	–	–	–	–	–	–
COc1cc(-n2c(-c3ccc(F)cc3F)cn(C(C)=O)c2=O)cc(OC)c1OC	4.62	5.12	< 4.30	4.46	< 4.30	4.44	4.31	< 4.30	–	–	–	–	–	–	–	–	–	–	–	–
COc1ccc(-c2cn(C(=O)Nc3cc(OC)c(OC)c(OC)c3)c(=O)n2-c2cc(OC)c(OC)c(OC)c2)cc1N	4.95	5.51	< 4.30	5.00	5.03	5.00	< 4.30	5.24	–	–	–	–	–	–	–	–	–	–	–	–
COc1cc(-n2c(-c3ccc(Cl)cc3)cn(C(C)=O)c2=O)cc(OC)c1OC	< 4.30	5.31	< 4.30	–	–	–	–	< 4.30	–	–	–	–	–	–	–	–	–	–	–	–
COc1ccc(-c2c[nH]c(=O)n2-c2cc(OC)c(OC)c(OC)c2)cc1OC	< 4.30	4.41	< 4.30	< 4.30	< 4.30	–	–	–	–	–	–	–	–	–	–	–	–	–	–	–
COc1cc(-n2c(-c3ccc(O)cc3)c[nH]c2=O)cc(OC)c1OC	< 4.30	4.70	< 4.30	4.52	< 4.30	< 4.30	< 4.30	< 4.30	–	–	–	–	–	–	–	–	–	–	–	–
COc1ccc(-c2c[nH]c(=O)n2-c2cc(OC)c(OC)c(OC)c2)cc1[N+](=O)[O-]	< 4.30	4.84	< 4.30	< 4.30	< 4.30	–	–	–	–	–	–	–	–	–	–	–	–	–	–	–
COc1cc(-n2c(-c3ccc(Br)cc3)cn(C(C)=O)c2=O)cc(OC)c1OC	5.89	6.70	5.42	5.51	6.05	5.92	4.97	6.00	29.4%	31%	35.1 g	26.8 g	55.5%	27.6 g	54%	78.6%	55.3%	45.6%	–	–
COc1ccc(-c2cn(C(C)=O)c(=O)n2-c2cc(OC)c(OC)c(OC)c2)cc1	4.75	5.26	< 4.30	4.71	5.02	5.02	< 4.30	6.70	–	–	–	–	–	–	–	–	–	–	–	–
COc1cc(NC(=O)n2cc(-c3ccc(O)cc3)n(-c3cc(OC)c(OC)c(OC)c3)c2=O)cc(OC)c1OC	5.60	5.20	< 4.30	5.52	< 4.30	< 4.30	< 4.30	4.98	–	–	–	–	–	–	–	–	–	–	–	–
COc1ccc(-c2cn(C(C)=O)c(=O)n2-c2cc(OC)c(OC)c(OC)c2)cc1N	5.96	6.40	< 4.30	4.67	4.31	6.22	4.36	6.30	–	–	–	–	–	–	–	–	–	–	–	–
O=P1(N(CCCl)CCCl)NCCCO1 (centres undefined) [CYCLOPHOSPHAMIDE ANHYDROUS]	–	–	–	–	–	–	–	–	–	–	–	–	–	–	–	–	–	–	63.5%	36.2%
CC(=O)O[C@@]12CO[C@@H]1C[C@H](O)[C@@]1(C)C(=O)[C@H](O)C3=C(C)[C@@H](OC(=O)[C@H](O)[C@@H](NC(=O)OC(C)(C)C)c4ccccc4)C[C@@](O)([C@@H](OC(=O)c4ccccc4)[C@H]21)C3(C)C [DOCETAXEL]	5.77	–	–	4.26	–	–	5.40	5.07	–	–	–	–	–	–	–	–	–	–	–	–
